Where a name gives a salt, the structure may show the parent alone.
Legend:
[1] = tested on: PLC/PRF/5 hepatocellular carcinoma cells; assay: MTT cytotoxicity assay; type: cell-based, Human
Summary of the method: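 PLC/PRF/5 cells grown in DMEM with 10% FBS and penicillin/streptomycin at 37°C, 5% CO2. Seeded at 7×10^3 cells/well in triplicate and left 24 h. Treated 24 h or 48 h with test compound (DMSO stock diluted in DMEM) or nanoparticle formulations (DMEM-suspended, sonicated 10 min). MTT added for 3 h, formazan dissolved in isopropanol, A570 read. Untreated cells set at 100%. IC50 from curve fitting.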

Swiss albino mice = assay: In vivo biodistribution study; conditions: 5 mg/kg intravenously

CNC(=O)c1cc(Oc2ccc(NC(=O)Nc3ccc(Cl)c(C(F)(F)F)c3)cc2)ccn1 [SRFT, Sorafenib tosylate]
IC50 ([1]; Homo sapiens, PLC-PRF-5): 6 to 8 µM
cytotoxicity ([1]; PLC/PRF/5, 4–12 µM, 24 h and 48 h): concentration-dependent cytotoxicity
sorafenib distribution liver vs kidneys, first hour (Swiss albino mice; 1 h): accumulated in the kidneys was higher compared to liver
sorafenib distribution liver vs kidneys at 48 h (Swiss albino mice; 48 h): in kidneys at 48 h was higher than in the liver

From article PMC9635392 (International Journal of Nanomedicine, 2022)
